*1 amine or outer side, *2 acyl side, *3 side chain or, on linkers, in order; H or OH if unused. Where a SMILES comes first, the peptide text is derived from it. [ ]: non-standard residue; d: D form. The star is where a group is joined. X2 = O=C(c1cc(N=C=S)ccc1-c1c2ccc(=O)cc-2oc2cc(O)ccc12)*; Achc(cis-1,4) = O=C([C@H]1CC[C@@H](N[*:1])CC1)[*:2]; Achc(trans-4) = O=C([C@H]1CC[C@H](N[*:1])CC1)[*:2]; Azetidine3carboxylic = O=C(C1CN([*:1])C1)[*:2]; Phac(3-amino) = O=C(Cc1cccc(N[*:1])c1)[*:2]; X3 = C=CCCN([C@@H](CC(C)C)C(=O)[*:2])[*:1]; pY = N[C@@H](Cc1ccc(OP(=O)(O)O)cc1)C(=O)O; X1 = O=C(C1CN([*:3])CCN1[*:1])[*:2]; Trx = NC[C@H]1CC[C@H](C(=O)O)CC1; X6 = O=C([C@H](O)CCN[*:1])[*:2]; X4 = O=C(CC(O)CN[*:1])[*:2]; 4Amb = NCc1ccc(C(=O)O)cc1; 4Abz = Nc1ccc(C(=O)O)cc1; NH(but-3-enyl) = C=CCCN*; Inp = O=C(O)C1CCNCC1
Tests used:
[1] = target: T1, SHC-transforming protein 1 (Homo sapiens, UniProt P29353); assay: Binding affinity to Shc Src homology 2 domain by fluorescence anisotropy
T1 sequence (P29353 whole entry): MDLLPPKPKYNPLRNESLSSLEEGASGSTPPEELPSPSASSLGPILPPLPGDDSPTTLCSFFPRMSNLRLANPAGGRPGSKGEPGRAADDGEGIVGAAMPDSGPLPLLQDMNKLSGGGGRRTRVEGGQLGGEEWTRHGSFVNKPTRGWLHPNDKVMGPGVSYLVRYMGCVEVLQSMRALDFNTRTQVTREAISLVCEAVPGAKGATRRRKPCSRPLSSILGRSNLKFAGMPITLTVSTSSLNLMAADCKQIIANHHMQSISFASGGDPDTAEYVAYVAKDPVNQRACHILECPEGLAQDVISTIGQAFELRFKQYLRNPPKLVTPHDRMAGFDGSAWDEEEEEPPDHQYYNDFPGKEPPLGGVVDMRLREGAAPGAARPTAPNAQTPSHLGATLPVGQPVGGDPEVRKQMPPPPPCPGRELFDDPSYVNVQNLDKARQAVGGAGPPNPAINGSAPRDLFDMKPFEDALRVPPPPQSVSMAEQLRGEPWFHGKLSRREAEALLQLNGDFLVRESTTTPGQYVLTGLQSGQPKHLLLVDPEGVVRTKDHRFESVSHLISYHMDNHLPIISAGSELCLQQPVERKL
Procedure, shortened: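 Direct binding: 5 nM N-terminal fluorescein-labelled peptide in 10 mM HEPES, 150 mM NaCl pH 7.5 with 10% (v/v) DMSO; Shc SH2 protein serially diluted from 100 μM. Excitation 485 nm, parallel and perpendicular emission at 535 nm. Kd from fitting anisotropy versus protein concentration to a single-site binding model.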

[2] = target: T1, SHC-transforming protein 1; assay: Displacement of FITC-tagged NH-(CH2)4-CO-phospho-tyrosine-glutamine-glycine-leucine-serine-amide from Shc Src homology 2 domain by fluorescence anisotropy competition assay
Procedure, shortened: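 Competition: preformed complex of 2 μM Shc SH2 protein with 10 nM FITC-labelled reference peptide in HEPES/NaCl pH 7.5 buffer, 10% DMSO; unlabelled peptides serially diluted from 500 μM. Anisotropy read at 485/535 nm. Fractional binding fitted with an order-3 spline with three knots; IC50 taken where the spline reaches one half.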

Compound	Kd [1] [µM]	IC50 [2] [µM]
C=CCCNC(=O)[C@H](CC(C)C)N(CCC=C)C(=O)CNC(=O)[C@H](CCC(N)=O)NC(=O)[C@H](Cc1ccc(OP(=O)(O)O)cc1)NC(C)=O [4-((2S,5S,11S)-2-acetamido-5-(3-amino-3-oxopropyl)-10-(but-3-enyl)-11-isobutyl-3,6,9,12-tetraoxo-4,7,10,13-tetraazaheptadec-16-enyl)phenyl dihydrogen phosphate]	–	84
CC(C)C[C@H](NC(=O)CNC(=O)[C@H](CCC(N)=O)NC(=O)[C@H](Cc1ccc(OP(=O)(O)O)cc1)NC(=O)c1ccc(CNC(=O)c2cc(N=C=S)ccc2-c2c3ccc(=O)cc-3oc3cc(O)ccc23)cc1)C(=O)N[C@@H](CO)C(N)=O [4-((2S,5S,11S,14S)-1-amino-11-(3-amino-3-oxopropyl)-14-(4-((2-(6-hydroxy-3-oxo-3H-xanthen-9-yl)-5-isothiocyanatobenzamido)methyl)benzamido)-2-(hydroxymethyl)-5-isobutyl-1,4,7,10,13-pentaoxo-3,6,9,12-tetraazapentadecan-15-yl)phenyl dihydrogen phosphate] ({X2-4Amb}-[pY]QGLS-NH2)	12.3	–
CC(C)C[C@H](NC(=O)CNC(=O)[C@H](CCC(N)=O)NC(=O)[C@H](Cc1ccc(OP(=O)(O)O)cc1)NC(=O)C1CN(C(=O)c2cc(N=C=S)ccc2-c2c3ccc(=O)cc-3oc3cc(O)ccc23)C1)C(=O)N[C@@H](CO)C(N)=O [4-((2S,5S,11S,14S)-1-amino-11-(3-amino-3-oxopropyl)-14-(1-(2-(6-hydroxy-3-oxo-3H-xanthen-9-yl)-5-isothiocyanatobenzoyl)azetidine-3-carboxamido)-2-(hydroxymethyl)-5-isobutyl-1,4,7,10,13-pentaoxo-3,6,9,12-tetraazapentadecan-15-yl)phenyl dihydrogen phosphate] (X2-[Azetidine3carboxylic][pY]QGLS-NH2)	5.3	–
CC(C)C[C@H](NC(=O)CNC(=O)[C@H](CCC(N)=O)NC(=O)[C@H](Cc1ccc(OP(=O)(O)O)cc1)NC(=O)[C@H]1CC[C@H](CNC(=O)c2cc(N=C=S)ccc2-c2c3ccc(=O)cc-3oc3cc(O)ccc23)CC1)C(=O)N[C@@H](CO)C(N)=O [trans-4-((2S,5S,11S,14S)-1-amino-11-(3-amino-3-oxopropyl)-14-(4-((2-(6-hydroxy-3-oxo-3H-xanthen-9-yl)-5-isothiocyanatobenzamido)methyl)cyclohexanecarboxamido)-2-(hydroxymethyl)-5-isobutyl-1,4,7,10,13-pentaoxo-3,6,9,12-tetraazapentadecan-15-yl)phenyl dihydrogen phosphate] ({X2-Trx}-[pY]QGLS-NH2)	18	–
CC(C)C[C@H](NC(=O)CNC(=O)[C@H](CCC(N)=O)NC(=O)[C@H](Cc1ccc(OP(=O)(O)O)cc1)NC(=O)C1CCN(C(=O)c2cc(N=C=S)ccc2-c2c3ccc(=O)cc-3oc3cc(O)ccc23)CC1)C(=O)N[C@@H](CO)C(N)=O [4-((2S,5S,11S,14S)-1-amino-11-(3-amino-3-oxopropyl)-14-(1-(2-(6-hydroxy-3-oxo-3H-xanthen-9-yl)-5-isothiocyanatobenzoyl)piperidine-4-carboxamido)-2-(hydroxymethyl)-5-isobutyl-1,4,7,10,13-pentaoxo-3,6,9,12-tetraazapentadecan-15-yl)phenyl dihydrogen phosphate] ({X2-Inp}-[pY]QGLS-NH2)	14.2	–
C=CCCNC(=O)[C@H](CO)NC(=O)[C@H](CC(C)C)N(CCC=C)C(=O)CNC(=O)[C@H](CCC(N)=O)NC(=O)[C@H](Cc1ccc(OP(=O)(O)O)cc1)NC(C)=O [4-((2S,5S,11S,14S)-2-acetamido-5-(3-amino-3-oxopropyl)-10-(but-3-enyl)-14-(hydroxymethyl)-11-isobutyl-3,6,9,12,15-pentaoxo-4,7,10,13,16-pentaazaicos-19-enyl)phenyl dihydrogen phosphate] (Ac-[pY]QG[X3]S-{NH(but-3-enyl)})	–	89
CC(C)C[C@H](NC(=O)CNC(=O)[C@H](CCC(N)=O)NC(=O)[C@H](Cc1ccc(OP(=O)(O)O)cc1)NC(=O)[C@H](O)CCNC(=O)c1cc(N=C=S)ccc1-c1c2ccc(=O)cc-2oc2cc(O)ccc12)C(=O)N[C@@H](CO)C(N)=O [4-((2S,5S,11S,14S)-1-amino-11-(3-amino-3-oxopropyl)-14-((R)-2-hydroxy-4-(2-(6-hydroxy-3-oxo-3H-xanthen-9-yl)-5-isothiocyanatobenzamido)butanamido)-2-(hydroxymethyl)-5-isobutyl-1,4,7,10,13-pentaoxo-3,6,9,12-tetraazapentadecan-15-yl)phenyl dihydrogen phosphate] (X2-[X6][pY]QGLS-NH2)	9	–
CC(C)C[C@H](NC(=O)CNC(=O)[C@H](CCC(N)=O)NC(=O)[C@H](Cc1ccc(OP(=O)(O)O)cc1)NC(=O)[C@H]1CC[C@H](NC(=O)c2cc(N=C=S)ccc2-c2c3ccc(=O)cc-3oc3cc(O)ccc23)CC1)C(=O)N[C@@H](CO)C(N)=O [trans-4-((2S,5S,11S,14S)-1-amino-11-(3-amino-3-oxopropyl)-14-(4-(2-(6-hydroxy-3-oxo-3H-xanthen-9-yl)-5-isothiocyanatobenzamido)cyclohexanecarboxamido)-2-(hydroxymethyl)-5-isobutyl-1,4,7,10,13-pentaoxo-3,6,9,12-tetraazapentadecan-15-yl)phenyl dihydrogen phosphate] (X2-[Achc(trans-4)][pY]QGLS-NH2)	25.4	–

The remaining lines, values ahead:

Kd [1] [µM]	IC50 [2] [µM]	Compound
8.6	–	CC(C)C[C@H](NC(=O)CNC(=O)[C@H](CCC(N)=O)NC(=O)[C@H](Cc1ccc(OP(=O)(O)O)cc1)NC(=O)CC(O)CNC(=O)c1cc(N=C=S)ccc1-c1c2ccc(=O)cc-2oc2cc(O)ccc12)C(=O)N[C@@H](CO)C(N)=O (stereo partly drawn) [4-((2S,5S,11S,14S)-1-amino-11-(3-amino-3-oxopropyl)-14-(3-hydroxy-4-(2-(6-hydroxy-3-oxo-3H-xanthen-9-yl)-5-isothiocyanatobenzamido)butanamido)-2-(hydroxymethyl)-5-isobutyl-1,4,7,10,13-pentaoxo-3,6,9,12-tetraazapentadecan-15-yl)phenyl dihydrogen phosphate] (X2-[X4][pY]QGLS-NH2)
9.5	–	CC(C)C[C@H](NC(=O)CNC(=O)[C@H](CCC(N)=O)NC(=O)[C@H](Cc1ccc(OP(=O)(O)O)cc1)NC(=O)C1CN(C(=O)c2cc(N=C=S)ccc2-c2c3ccc(=O)cc-3oc3cc(O)ccc23)CCN1)C(=O)N[C@@H](CO)C(N)=O (stereo partly drawn) [4-((2S,5S,11S,14S)-1-amino-11-(3-amino-3-oxopropyl)-14-(4-(2-(6-hydroxy-3-oxo-3H-xanthen-9-yl)-5-isothiocyanatobenzoyl)piperazine-2-carboxamido)-2-(hydroxymethyl)-5-isobutyl-1,4,7,10,13-pentaoxo-3,6,9,12-tetraazapentadecan-15-yl)phenyl dihydrogen phosphate] (H-[X1](X2)[pY]QGLS-NH2)
0.5	–	CC(C)C[C@H](NC(=O)CNC(=O)[C@H](CCC(N)=O)NC(=O)[C@H](Cc1ccc(OP(=O)(O)O)cc1)NC(=O)[C@H]1CC[C@@H](NC(=O)c2cc(N=C=S)ccc2-c2c3ccc(=O)cc-3oc3cc(O)ccc23)CC1)C(=O)N[C@@H](CO)C(N)=O [cis-4-((2S,5S,11S,14S)-1-amino-11-(3-amino-3-oxopropyl)-14-(4-(2-(6-hydroxy-3-oxo-3H-xanthen-9-yl)-5-isothiocyanatobenzamido)cyclohexanecarboxamido)-2-(hydroxymethyl)-5-isobutyl-1,4,7,10,13-pentaoxo-3,6,9,12-tetraazapentadecan-15-yl)phenyl dihydrogen phosphate] (X2-[Achc(cis-1,4)][pY]QGLS-NH2)
23.9	–	CC(C)C[C@H](NC(=O)CNC(=O)[C@H](CCC(N)=O)NC(=O)[C@H](Cc1ccc(OP(=O)(O)O)cc1)NC(=O)c1ccc(NC(=O)c2cc(N=C=S)ccc2-c2c3ccc(=O)cc-3oc3cc(O)ccc23)cc1)C(=O)N[C@@H](CO)C(N)=O [4-((2S,5S,11S,14S)-1-amino-11-(3-amino-3-oxopropyl)-14-(4-(2-(6-hydroxy-3-oxo-3H-xanthen-9-yl)-5-isothiocyanatobenzamido)benzamido)-2-(hydroxymethyl)-5-isobutyl-1,4,7,10,13-pentaoxo-3,6,9,12-tetraazapentadecan-15-yl)phenyl dihydrogen phosphate] ({X2-4Abz}-[pY]QGLS-NH2)
0.77	–	CC(C)C[C@H](NC(=O)CNC(=O)[C@H](CCC(N)=O)NC(=O)[C@H](Cc1ccc(OP(=O)(O)O)cc1)NC(=O)Cc1cccc(NC(=O)c2cc(N=C=S)ccc2-c2c3ccc(=O)cc-3oc3cc(O)ccc23)c1)C(=O)N[C@@H](CO)C(N)=O [4-((2S,5S,11S,14S)-1-amino-11-(3-amino-3-oxopropyl)-14-(2-(3-(2-(6-hydroxy-3-oxo-3H-xanthen-9-yl)-5-isothiocyanatobenzamido)phenyl)acetamido)-2-(hydroxymethyl)-5-isobutyl-1,4,7,10,13-pentaoxo-3,6,9,12-tetraazapentadecan-15-yl)phenyl dihydrogen phosphate] (X2-[Phac(3-amino)][pY]QGLS-NH2)

From BindingDB's records for doi:10.1021/jm800789h (National Cancer Institute-Frederick, 2009)
